TAAR1 antagonist – human TAAR1 antagonists, primary screen, Fluo-8 calcium fluorescence, CHO RD-HGA16 cells; antagonist; Trace amine-associated receptor 1 (Homo sapiens), Q96RJ0; inhibition, % at 3 µM; actives 1.5% (n = 360,000);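 active = inhibition above a per-plate cutoff, the mean inhibition of test compounds on that plate plus 3 SD, cut at about 49% in these data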;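 note: 0% = DMSO plus EC80 beta-PEA response and 100% = DMSO alone without agonist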
Target sequence (Q96RJ0 whole entry, looked up): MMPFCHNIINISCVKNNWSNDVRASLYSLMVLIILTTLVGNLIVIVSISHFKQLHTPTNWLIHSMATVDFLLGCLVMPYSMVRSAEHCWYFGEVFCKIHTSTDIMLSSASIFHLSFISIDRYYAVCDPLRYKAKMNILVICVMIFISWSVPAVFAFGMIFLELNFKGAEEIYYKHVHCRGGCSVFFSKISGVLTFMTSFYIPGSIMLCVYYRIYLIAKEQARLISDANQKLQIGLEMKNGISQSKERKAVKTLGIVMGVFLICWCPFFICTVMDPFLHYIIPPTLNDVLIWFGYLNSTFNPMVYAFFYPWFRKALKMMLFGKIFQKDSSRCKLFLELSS
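Assay system: RD-HGA16 CHO cells with stable hTAAR1 and Gα16 / Reagent: EC80 β-phenethylamine stimulus / Doses: 3 µM, single point / Timing: dye loading 75 min at 37 °C, then 30 min room temperature / Measured by: Fluo-8 intracellular calcium dye fluorescence, real-time kinetic reads / Controls: vehicle wells and EC80 agonist wells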
GPR7 antag – GPR7 receptor antagonists, primary screen, cell-based, fluorescence, single concentration; actives 1.1% (n = 290,000); inhibition, % at 4.4 µM; Neuropeptides B/W receptor type 1 (Homo sapiens), P48145; GPR7-expressing cells, fluorescence antagonist assay; AID 1861, 2009; in the data active = inhibition above about 16%, passing the limit was not always enough;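 note: cells stimulated with the agonist NPW; 0% = agonist with vehicle and 100% = vehicle without agonist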
Target sequence (P48145 whole entry, looked up): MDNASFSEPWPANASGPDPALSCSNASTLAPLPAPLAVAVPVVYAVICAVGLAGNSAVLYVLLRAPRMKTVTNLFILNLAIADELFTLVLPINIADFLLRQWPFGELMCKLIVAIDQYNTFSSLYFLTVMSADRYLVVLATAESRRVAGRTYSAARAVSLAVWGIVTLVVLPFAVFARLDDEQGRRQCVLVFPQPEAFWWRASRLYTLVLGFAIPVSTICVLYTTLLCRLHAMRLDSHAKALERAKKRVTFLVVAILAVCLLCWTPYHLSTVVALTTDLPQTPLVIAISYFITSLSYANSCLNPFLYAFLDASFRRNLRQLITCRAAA
OX1R antag-1 – antagonists of human orexin 1 receptor (OX1R). OX1R-expressing cells, FRET antagonist read-out. inhibition, % at 6.6 µM. Orexin/Hypocretin receptor type 1 (Homo sapiens), O43613. actives 1.8% (n = 330,000); in the data active = inhibition mostly above about 38%, no sharp cut-off; inactive = mostly below about 40%;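 note: 0% = agonist challenge alone and 100% = reference antagonist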
CHO parental Ca – ATP-evoked calcium signal inhibitors, parental CHO, primary screen, counter-screen for OX1R antagonist project, cell-based, fluorescence, Fluo-8 calcium dye | AID 463079, 2010 | parental CHO-K1, ATP-induced calcium, Fluo-8 fluorescence | inhibition, % at 5.6 µM | actives 0.63% (n = 330,000);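 active = inhibition above that plate's mean sample inhibition plus 3 SD, cut at about 26% in these data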;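 note: 0% = ATP-challenged DMSO wells and 100% = DMSO wells without ATP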
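Measured by: calcium-sensitive Fluo-8 fluorescence / Test system: CHO parental line / Controls: ATP-challenged DMSO wells low, unchallenged DMSO wells high / Measure: % inhibition / Compound: single nominal dose of 5.6 µM per compound / Replicates: single well per compound, no replicates / Reagent: ATP as calcium-mobilizing challenge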
OX1R antag-2 – OX1R (HCRTR1) antagonists, primary screen, fluorescence, CHO/OX1R cells, Fluo-8 calcium, orexin A | inhibition, % at 5 µM | actives 0.43% (n = 330,000) | Fluo-8 calcium fluorescence;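 active = inhibition above its plate's threshold, mean inhibition of all tested compounds on the plate plus 3 SD, cut at about 37% in these data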;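 note: 0% = orexin A challenge wells and 100% = SB-334867-A antagonist wells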
TAAR1 ag – human TAAR1 agonists, primary screen, Fluo-8 calcium fluorescence, CHO RD-HGA16 cells; Trace amine-associated receptor 1 (Homo sapiens), Q96RJ0; vehicle wells 0%, saturating PEA agonist 100%; activation, % at 3 µM; actives 0.99% (n = 360,000);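 active = activation above the mean activation of all test compounds in the run plus 3 SD, cut at about 38% in these data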
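Test system: RD-HGA16 (CHO) cells co-expressing Gα16 and hTAAR1; dosing: one-point dosing at 3 µM (nominal); timing: 17-24 h seeding, 75 min 37 °C dye, 30 min RT; signal: kinetic Fluo-8 calcium fluorescence; read-out basis: % activation relative to PEA EC100 response; controls: DMSO and PEA EC100; replicates: n 1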
TAAR1 nonsel count – nonselective antagonists in TAAR1 counter-screen cells, counter-screen for hTAAR1 antagonist project, cell-based, fluorescence, calcium; counterscreen cell line, antagonist mode; actives 77% (n = 2,400); shares compounds with TAAR1 antagonist; inhibition, % at 3 µM; AID 651780, 2012; in the data active = inhibition above about 22%;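 note: CHO-Ga16 host cells stimulated with ATP at an EC80 level; 0% = agonist EC80 plus vehicle and 100% = vehicle without agonist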
TAAR1 ant conf – human TAAR1 antagonists, retest of hits, confirmation, cell-based, fluorescence. actives 40% (n = 2,400). AID 651785, 2012. shares compounds with TAAR1 antagonist. inhibition, % at 3 µM. TAAR1-expressing cells, fluorescence antagonist read-out; in the data active = inhibition above about 49%;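 note: CHO-Ga16 host cells challenged with agonist PEA near its EC80; 0% = agonist at EC80 plus vehicle and 100% = vehicle with no agonist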
Ga16 ag counter – calcium activation in Ga16-expressing cells, counter-screen for TAAR1 antagonist project, cell-based, fluorescence; activation, % at 3 µM; shares compounds with TAAR1 antagonist; actives 18% (n = 2,400); agonist counterscreen; AID 651953, 2012; in the data active = activation above about 12%;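 note: 0% = vehicle wells and 100% = saturating stimulus response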
TAAR1 ag count – TAAR1 activation by candidate antagonists – cell-based, fluorescence, counter-screen for TAAR1 antagonist project | actives 2% (n = 2,400) | activation, % at 3 µM | hTAAR1 cell line, agonist mode | shares compounds with TAAR1 antagonist; in the data active = activation above about 37%;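 note: CHO cells stably expressing TAAR1 with calcium dye readout; 0% = DMSO vehicle and 100% = full agonist response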
* marks the source's active call; other numbers are inactive results; . = no result given. Sampled rows, rich in hits. Any-hit rate of the full collection: about 4.6%.

SMILES	TAAR1 antagonist	GPR7 antag	OX1R antag-1	CHO parental Ca	OX1R antag-2	TAAR1 ag	TAAR1 nonsel count	TAAR1 ant conf	Ga16 ag counter	TAAR1 ag count
COc1ccc(C2CC(=O)C(c3cccc(C)c3)=CN2Cc2ccccc2)cc1 (centres undefined)	66*	.	.	.	.	3	22*	40	2	1
Cc1nc(-c2ccc(S(=O)(=O)Oc3ccccc3Cl)s2)cs1	79*	2	6	58*	9	9	28*	49*	2	3
CCN(CC)C(=O)CC(c1ccc2c(c1)OCO2)c1c(O)cc(OC)cc1OC (centres undefined)	-3	.	15	-16	-24	5	.	.	.	.
CCOC(=O)C(Cc1ccc(NC(C)=O)cc1)N1C(=O)c2ccccc2C1=O (centres undefined)	58*	.	3	-12	-15	14	24*	46	9	8
Cc1ccc(-c2nnn(CC(=O)N(CC(=O)NC3CCCCC3)c3ccc(F)c(Cl)c3)n2)o1	-1	-3	12	-17	-14	5	.	.	.	.
CCCNC(=O)CCn1c(=S)oc2ccccc21	-10	-5	3	3	1	2	.	.	.	.
Cc1sc2ncnc(N3CCC(C(=O)Nc4cc(S(C)(=O)=O)ccc4Cl)CC3)c2c1C	61*	.	20	-16	-20	14	26*	38	8	4
Brc1ccc2nc(-c3ccc(CN4CCC(c5nc6ccccc6[nH]5)CC4)cc3)c(-c3ccccc3)nc2c1	86*	.	.	.	.	25	56*	68*	20*	37*
Cc1c2c(nc3nnnn13)CCCC2	3	-12	12	6	7	1	.	.	.	.
Cc1ccc(C)c(N2CCN(C(=O)CCCOc3cc(=O)n(C)c4ccccc34)CC2)c1	54*	-11	18	-14	-19	25	39*	56*	13*	16
CCOC(=O)c1cc(-c2ccccc2)n(CC2CC(c3ccc(OC)cc3)=NO2)n1 (centres undefined)	75*	4	28	-14	-22	14	30*	51*	7	8
CCn1cnc2sc(C(=O)N(Cc3ccc(N(C)C)cc3)Cc3ccco3)c(C)c2c1=O	54*	-9	24	-21	-12	24	23*	38	7	14
CC(OC(=O)c1cccc(S(=O)(=O)N2CCCCC2)c1)C(=O)NCC1CCCCC1 (centres undefined)	-28	.	.	.	.	0	.	.	.	.
Cc1ccccc1OCC(=O)N=Nc1c(O)n(C)c2ccccc12	54*	-12	25	-17	-15	6	27*	46	6	9
CC(Sc1nc2ccccc2c(=O)[nH]1)C(=O)O (centres undefined)	-10	-15	-1	-9	25	9	.	.	.	.
Cc1cccc(NC(=O)c2cc(-c3ccccn3)nc3ccccc23)c1C	70*	-5	5	-23	-11	8	34*	56*	11	8
COCCCNC(=O)C[C@H]1C[C@@]2(C(=O)OC)C(=C[C@H](COCc3ccccc3)O[C@@H]2C)N(CCC2=CCCCC2)C1=O	-39	.	.	.	.	-2	.	.	.	.
O=C(NCCCN1CCOCC1)c1cc(C(=O)C2CCCCC2)c[nH]1	-27	-1	21	-4	-15	3	.	.	.	.
O=C(COC(=O)Cc1ccc(S(=O)(=O)N2CCOCC2)s1)Nc1ccc(F)cc1F	11	.	-3	-4	-8	4	.	.	.	.
COCCOC(=O)c1c(C)n(C)c2ccc(OC(=O)c3ccco3)cc12	6	4	7	-20	-28	5	.	.	.	.
COc1ccc(C(C)=O)cc1COC(=O)[C@H](Cc1ccccc1)NC(=O)c1ccco1	56*	.	17	-15	-20	8	22*	44	10	13
COc1cc(NC(=O)c2[nH]c(C)c(C(C)=O)c2C)cc(OC)c1OC	-2	-1	18	2	-8	-3	.	.	.	.
O=C(CSc1ccc(Cl)cc1)N1CCN(c2ccc(Cl)cc2[N+](=O)[O-])CC1	67*	-15	31	1	-13	2	25*	45	4	1
CC1(c2ccccc2)NC(=O)N(CC(=O)NCCN2C(=O)S/C(=C\c3cccnc3)C2=O)C1=O (centres undefined)	-6	.	.	.	.	11	.	.	.	.
COc1ccc(NC(=O)Nc2cccc3[nH]c([C@@H]4O[C@H](CO)[C@@H](O)[C@H](O)[C@H]4O)nc23)cc1OC1CCCC1	-3	.	.	.	.	1	.	.	.	.
SMILES	TAAR1 antagonist	GPR7 antag	OX1R antag-1	CHO parental Ca	OX1R antag-2	TAAR1 ag	TAAR1 nonsel count	TAAR1 ant conf	Ga16 ag counter	TAAR1 ag count
CN(c1ccc(OCC(=O)OCC(=O)Nc2ccccc2)cc1)S(=O)(=O)c1ccc(F)cc1	31	-9	12	-3	-5	21	.	.	.	.
N#Cc1cc(NC(=O)c2ccc(Cl)cc2)ccc1Sc1ccccc1	73*	.	.	.	.	6	35*	48	9	2
Cc1cccc2cc(C3CC(c4cccs4)=NN3S(C)(=O)=O)c(Cl)nc12 (centres undefined)	83*	2	24	0	-17	3	5	35	1	10
COC(=O)c1ccc(NC(=O)c2cccc(N3C(=O)C4C5C=CC(C6CC56)C4C3=O)c2)cc1 (centres undefined)	65*	4	18	-6	-23	13	58*	75*	15*	12
CCc1nc2ccc(C(=O)NCc3ccccc3OC)cn2c1N(C=O)CCC(C)C	4	.	.	.	.	2	.	.	.	.
CCOc1ccc2ncc(S(=O)(=O)c3ccc(C)cc3)c(N3CCC4(CC3)OCCO4)c2c1	63*	-15	28	-12	-13	8	20	46	4	0
